Measured values reported in ChEMBL document CHEMBL5058577, “EUbOPEN Chemogenomics Library 2 (Multiplex)” (2022).

Test system: HEK-293T
Experiment: Multiplex assay against HEK293T
Type: toxicity, cell-based
Conditions: human
Summary of the method: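 Cells were classed with CellPathfinder machine-learning gating, first as Hoechst high-intensity objects or normal cells, then (normal cells) as healthy, pyknosed or fragmented nuclei, and finally (pyknosed cells) as mitotic or apoptotic. Staining of live cells at seeding used Hoechst33342, BioTracker Green Microtubule Cytoskeleton Dye, MitoTracker Red and Annexin V Alexa Fluor 680, with imaging on a CQ1 microscope at 37°C and 5% CO2 after compound addition. Tubulin, mitochondrial-mass and membrane-permeability phenotypes are per cents of healthy-nucleus cells.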

[1] = 12 h, 1 µM, compound concentration 1 uM, replicate 1
[2] = 12 h, 1 µM, compound concentration 1 uM, replicate 2
[3] = 12 h, 10 µM, compound concentration 10 uM, replicate 1
[4] = 12 h, 10 µM, compound concentration 10 uM, replicate 2
[5] = 24 h, 1 µM, compound concentration 1 uM, replicate 1
[6] = 24 h, 1 µM, compound concentration 1 uM, replicate 2
[7] = 24 h, 10 µM, compound concentration 10 uM, replicate 1
[8] = 24 h, 10 µM, compound concentration 10 uM, replicate 2
[9] = 48 h, 1 µM, compound concentration 1 uM, replicate 1
[10] = 48 h, 1 µM, compound concentration 1 uM, replicate 2
[11] = 48 h, 10 µM, compound concentration 10 uM, replicate 1
[12] = 48 h, 10 µM, compound concentration 10 uM, replicate 2

For `Cc1cc(-c2ccc3c(c2)CC[C@H]3N2CC3(CCN(C(=O)Cc4cn5cc(C)sc5n4)CC3)C2)ncn1` [PF-5190457], the “Population Apoptotic (%)” value [1] was 36%, the “Population Fragmented Nuclei (%)” value [1] was 5% and the “Population Healthy Nuclei (%)” value [1] was 83%. The “Population Hoechst High Intensity Objects (%)” value [1] was 5%, the “Population Membrane Permeable-Phenotype (%)” value [1] was 0% and the “Population Mitochondria Different-Phenotype (%)” value [1] was 40%. The “Population Mitotic Cells (%)” value [1] was 63%, the “Population Normal (%)” value [1] was 94% and the “Population Pyknosed Nuclei (%)” value [1] was 11%. For the same compound, the “Population Tubulin-Different-Phenotype (%)” value [1] was 25%, the “Total Cell Count” value [1] was 418 and the “Population Apoptotic (%)” value [2] was 47%. The “Population Fragmented Nuclei (%)” value [2] was 8%, the “Population Healthy Nuclei (%)” value [2] was 72% and the “Population Hoechst High Intensity Objects (%)” value [2] was 10%. For the same compound, the “Population Mitochondria Different-Phenotype (%)” value [2] was 53%, the “Population Mitotic Cells (%)” value [2] was 52% and the “Population Normal (%)” value [2] was 89%. The “Population Pyknosed Nuclei (%)” value [2] was 19%, the “Population Tubulin-Different-Phenotype (%)” value [2] was 22% and the “Total Cell Count” value [2] was 258. The “Population Apoptotic (%)” value [3] was 40%, the “Population Fragmented Nuclei (%)” value [3] was 9% and the “Population Healthy Nuclei (%)” value [3] was 75%. The “Population Hoechst High Intensity Objects (%)” value [3] was 11%, the “Population Membrane Permeable-Phenotype (%)” value [3] was 0% and the “Population Mitochondria Different-Phenotype (%)” value [3] was 53%. For the same compound, the “Population Mitotic Cells (%)” value [3] was 60%, the “Population Normal (%)” value [3] was 88% and the “Population Pyknosed Nuclei (%)” value [3] was 14%. For the same compound, the “Population Tubulin-Different-Phenotype (%)” value [3] was 37%, the “Total Cell Count” value [3] was 455 and the “Population Apoptotic (%)” value [4] was 54%. The “Population Fragmented Nuclei (%)” value [4] was 3%, the “Population Healthy Nuclei (%)” value [4] was 80% and the “Population Hoechst High Intensity Objects (%)” value [4] was 8%. For the same compound, the “Population Mitochondria Different-Phenotype (%)” value [4] was 70%, the “Population Mitotic Cells (%)” value [4] was 45% and the “Population Normal (%)” value [4] was 91%. For the same compound, the “Population Pyknosed Nuclei (%)” value [4] was 16%, the “Population Tubulin-Different-Phenotype (%)” value [4] was 40% and the “Total Cell Count” value [4] was 322. The “Population Apoptotic (%)” value [5] was 21%, the “Population Fragmented Nuclei (%)” value [5] was 8% and the “Population Healthy Nuclei (%)” value [5] was 77%. The “Population Hoechst High Intensity Objects (%)” value [5] was 2%, the “Population Membrane Permeable-Phenotype (%)” value [5] was 0% and the “Population Mitochondria Different-Phenotype (%)” value [5] was 24%. For the same compound, the “Population Mitotic Cells (%)” value [5] was 78%, the “Population Normal (%)” value [5] was 97% and the “Population Pyknosed Nuclei (%)” value [5] was 13%. For the same compound, the “Population Tubulin-Different-Phenotype (%)” value [5] was 16%, the “Total Cell Count” value [5] was 549 and the “Population Apoptotic (%)” value [6] was 45%. For the same compound, the “Population Fragmented Nuclei (%)” value [6] was 11%, the “Population Healthy Nuclei (%)” value [6] was 78% and the “Population Hoechst High Intensity Objects (%)” value [6] was 7%. The “Population Membrane Permeable-Phenotype (%)” value [6] was 1%, the “Population Mitochondria Different-Phenotype (%)” value [6] was 35% and the “Population Mitotic Cells (%)” value [6] was 54%. The “Population Normal (%)” value [6] was 92%, the “Population Pyknosed Nuclei (%)” value [6] was 9% and the “Population Tubulin-Different-Phenotype (%)” value [6] was 11%. The “Total Cell Count” value [6] was 352, the “Population Apoptotic (%)” value [7] was 25% and the “Population Fragmented Nuclei (%)” value [7] was 10%. The “Population Healthy Nuclei (%)” value [7] was 75%, the “Population Hoechst High Intensity Objects (%)” value [7] was 5% and the “Population Membrane Permeable-Phenotype (%)” value [7] was 1%. For the same compound, the “Population Mitochondria Different-Phenotype (%)” value [7] was 28%, the “Population Mitotic Cells (%)” value [7] was 74% and the “Population Normal (%)” value [7] was 94%. For the same compound, the “Population Pyknosed Nuclei (%)” value [7] was 14%, the “Population Tubulin-Different-Phenotype (%)” value [7] was 30% and the “Total Cell Count” value [7] was 638. For the same compound, the “Population Apoptotic (%)” value [8] was 36%, the “Population Fragmented Nuclei (%)” value [8] was 5% and the “Population Healthy Nuclei (%)” value [8] was 81%. The “Population Hoechst High Intensity Objects (%)” value [8] was 6%, the “Population Membrane Permeable-Phenotype (%)” value [8] was 0% and the “Population Mitochondria Different-Phenotype (%)” value [8] was 51%. For the same compound, the “Population Mitotic Cells (%)” value [8] was 63%, the “Population Normal (%)” value [8] was 93% and the “Population Pyknosed Nuclei (%)” value [8] was 13%. The “Population Tubulin-Different-Phenotype (%)” value [8] was 23%, the “Total Cell Count” value [8] was 425 and the “Population Apoptotic (%)” value [9] was 25%. The “Population Fragmented Nuclei (%)” value [9] was 14%, the “Population Healthy Nuclei (%)” value [9] was 79% and the “Population Hoechst High Intensity Objects (%)” value [9] was 1%. The “Population Membrane Permeable-Phenotype (%)” value [9] was 1%, the “Population Mitochondria Different-Phenotype (%)” value [9] was 18% and the “Population Mitotic Cells (%)” value [9] was 74%. The “Population Normal (%)” value [9] was 98%, the “Population Pyknosed Nuclei (%)” value [9] was 5% and the “Population Tubulin-Different-Phenotype (%)” value [9] was 9%. The “Total Cell Count” value [9] was 873, the “Population Apoptotic (%)” value [10] was 39% and the “Population Fragmented Nuclei (%)” value [10] was 12%. The “Population Healthy Nuclei (%)” value [10] was 80%, the “Population Hoechst High Intensity Objects (%)” value [10] was 3% and the “Population Mitochondria Different-Phenotype (%)” value [10] was 21%. The “Population Mitotic Cells (%)” value [10] was 60%, the “Population Normal (%)” value [10] was 96% and the “Population Pyknosed Nuclei (%)” value [10] was 6%. The “Population Tubulin-Different-Phenotype (%)” value [10] was 10%, the “Total Cell Count” value [10] was 531 and the “Population Apoptotic (%)” value [11] was 24%. The “Population Fragmented Nuclei (%)” value [11] was 14%, the “Population Healthy Nuclei (%)” value [11] was 77% and the “Population Hoechst High Intensity Objects (%)” value [11] was 2%. The “Population Membrane Permeable-Phenotype (%)” value [11] was 0%, the “Population Mitochondria Different-Phenotype (%)” value [11] was 27% and the “Population Mitotic Cells (%)” value [11] was 76%. For the same compound, the “Population Normal (%)” value [11] was 97%, the “Population Pyknosed Nuclei (%)” value [11] was 8% and the “Population Tubulin-Different-Phenotype (%)” value [11] was 20%. The “Total Cell Count” value [11] was 927, the “Population Apoptotic (%)” value [12] was 46% and the “Population Fragmented Nuclei (%)” value [12] was 13%. For the same compound, the “Population Healthy Nuclei (%)” value [12] was 78%, the “Population Hoechst High Intensity Objects (%)” value [12] was 4% and the “Population Mitochondria Different-Phenotype (%)” value [12] was 32%. The “Population Mitotic Cells (%)” value [12] was 53%, the “Population Normal (%)” value [12] was 95% and the “Total Cell Count” value [12] was 520.
